Reference: ChEMBL document CHEMBL1151235, “Bromophenol derivatives from the red alga Rhodomela confervoides” (J Nat Prod, 2004)

Tests used:
BGC-823 = experiment: Cytotoxicity against human BGC823 cells by MTT assay; format: functional, cell-based
Method in brief: (§1)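 Panel of human tumour lines: A549 lung adenocarcinoma, BGC-823 stomach cancer, MCF-7 breast cancer, Bel7402 hepatoma and HCT-8 colon cancer. Activity reported as IC50 in μg/mL.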

MCF7 = experiment: Cytotoxicity against human MCF7 cells by MTT assay; format: functional, cell-based; method in brief: as §1
A549 = experiment: Cytotoxicity against human A549 cells by MTT assay; format: functional, cell-based; method in brief: as §1
Bel-7402 = experiment: Cytotoxicity against human Bel7402 cells by MTT assay; format: functional, cell-based; method in brief: as §1
HCT-8 = experiment: Cytotoxicity against human HCT8 cells by MTT assay; format: functional, cell-based; method in brief: as §1
Escherichia coli = experiment: Antimicrobial activity against Escherichia coli; format: functional
Method in brief: (§2)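 Whole-organism tests on S. aureus, E. coli and the yeast C. albicans. Potency reported as MIC50 in μg/mL.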

Candida albicans = experiment: Antimicrobial activity against Candida albicans; format: functional; method in brief: as §2
Staphylococcus aureus = experiment: Antimicrobial activity against Staphylococcus aureus; format: functional; method in brief: as §2

## CC(=O)/C=C/c1cc(O)c(O)c(Br)c1Br
BGC-823
  IC50: > 10 µg/mL
MCF7
  IC50: > 10 µg/mL
A549
  IC50: > 10 µg/mL
Bel-7402
  IC50: > 10 µg/mL
HCT-8
  IC50: > 10 µg/mL

## COc1c(O)cc(C(Cc2cc(O)c(O)c(Br)c2Br)C(=O)O)cc1Br (configuration not stated)
BGC-823
  IC50: > 10 µg/mL
MCF7
  IC50: > 10 µg/mL
Escherichia coli
  MIC: > 100 µg/mL
A549
  IC50: > 10 µg/mL
Candida albicans
  MIC: > 100 µg/mL
Bel-7402
  IC50: > 10 µg/mL
HCT-8
  IC50: > 10 µg/mL
Staphylococcus aureus
  MIC: > 100 µg/mL

## COC(=O)Cc1cc(O)c(OC)c(Br)c1
BGC-823
  IC50: > 10 µg/mL
MCF7
  IC50: > 10 µg/mL
Escherichia coli
  MIC: > 100 µg/mL
A549
  IC50: > 10 µg/mL
Candida albicans
  MIC: > 100 µg/mL
Bel-7402
  IC50: > 10 µg/mL
HCT-8
  IC50: > 10 µg/mL
Staphylococcus aureus
  MIC: > 100 µg/mL

## C[S+]([O-])Cc1cc(O)c(O)c(Br)c1Br (configuration not stated)
BGC-823
  IC50: > 10 µg/mL
MCF7
  IC50: > 10 µg/mL
Escherichia coli
  MIC: > 100 µg/mL
A549
  IC50: > 10 µg/mL
Candida albicans
  MIC: > 100 µg/mL
Bel-7402
  IC50: > 10 µg/mL
HCT-8
  IC50: > 10 µg/mL
Staphylococcus aureus
  MIC: > 100 µg/mL

## COC(=O)C(Cc1cc(O)c(O)c(Br)c1Br)c1cc(O)c(OC)c(Br)c1 (configuration not stated)
BGC-823
  IC50: > 10 µg/mL
MCF7
  IC50: > 10 µg/mL
A549
  IC50: > 10 µg/mL
Bel-7402
  IC50: > 10 µg/mL
HCT-8
  IC50: > 10 µg/mL

## COc1c(O)cc(C(=O)O)cc1Br
BGC-823
  IC50: > 10 µg/mL
MCF7
  IC50: > 10 µg/mL
Escherichia coli
  MIC: > 100 µg/mL
A549
  IC50: > 10 µg/mL
Candida albicans
  MIC: > 100 µg/mL
Bel-7402
  IC50: > 10 µg/mL
HCT-8
  IC50: > 10 µg/mL
Staphylococcus aureus
  MIC: > 100 µg/mL
